Type in all cases: functional
Common to all, as to details: read-out: Activity

Experiment [1] is described as follows: Neuroprotective activity against glutamate-stimulated rat cortical cells assessed as cell viability at 0.1 uM after 1 hr by LDH assay relative to control. In outline:
(§1)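 Mixed cortical cultures from 17- to 19-day fetal Sprague-Dawley rats, grown 2 weeks in DMEM/10% FCS, with 5-fluorodeoxyuridine 50 µM from day 3. Cells were washed, given sample in DMSO (0.1% final) for 1 h, then 50 µM glutamate plus sample for 24 h. Medium LDH was read at 450 nm. Viability is relative to glutamate-only and vehicle control; mean ± SEM, three experiments.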

Experiment [2] is described as follows: Neuroprotective activity against glutamate-stimulated rat cortical cells assessed as cell viability at 1 uM after 1 hr by LDH assay relative to control. In outline:
as §1

A short description of experiment [3]: Neuroprotective activity against glutamate-stimulated rat cortical cells assessed as cell viability at 10 uM after 1 hr by LDH assay relative to control. The essentials:
as §1

Each structure is given as a SMILES string.

`COC(=O)C1=CO[C@@H](O[C@@H]2O[C@H](CO)[C@@H](O)[C@H](O)[C@H]2O)[C@@H]2C(CO)=C[C@@H](OC(=O)/C=C/c3ccc(O)cc3)[C@H]12`: the viability at 0.1 µM in experiment [1] was found to be 14.5%. Besides, the viability at 1 µM in experiment [2] was 62.2%. Also, in experiment [3], the viability at 10 µM was found to be 26.8%.

Regarding `O=c1c(O[C@@H]2O[C@H](CO)[C@H](O)[C@H](O)[C@H]2O[C@@H]2O[C@H](CO)[C@@H](O)[C@H](O)[C@H]2O)c(-c2ccc(O)cc2)oc2cc(O)cc(O)c12`, the viability at 0.1 µM in experiment [1] was 4.6%. The viability at 1 µM in experiment [2] came out at 27%. Also, in experiment [3], the viability at 10 µM amounted to 25.2%.

As for `COC(=O)C1=CO[C@@H](O[C@@H]2O[C@H](CO)[C@@H](O)[C@H](O)[C@H]2O)[C@@H]2C(CO)=C[C@@H](OC(=O)/C=C/c3ccc(OC)cc3)[C@H]12`, the viability at 0.1 µM in experiment [1] was found to be 65.4%. Besides, the viability at 1 µM in experiment [2] was found to be 71.8%. The viability at 10 µM in experiment [3] turned out to be 52.8%.

Regarding `COC(=O)C1=CO[C@@H](O[C@@H]2O[C@H](CO)[C@@H](O)[C@H](O)[C@H]2O)[C@@H]2C(CO)=C[C@@H](OC(=O)/C=C\c3ccc(OC)cc3)[C@H]12`, the viability at 0.1 µM in experiment [1] came out at 28.8%. Also, in experiment [2], the viability at 1 µM was 54.6%. The viability at 10 µM in experiment [3] was found to be 23.7%.

For the compound `COc1cc(/C=C/C(=O)OC[C@H]2O[C@@H](O[C@H]3[C@H](Oc4c(-c5ccc(O)c(O)c5)oc5cc(O)cc(O)c5c4=O)O[C@H](CO)[C@H](O)[C@@H]3O)[C@H](O)[C@@H](O)[C@@H]2O)ccc1O`, in experiment [1], the viability at 0.1 µM was determined as 62.7%. Besides, the viability at 1 µM in experiment [2] came out at 72.9%. Further, the viability at 10 µM in experiment [3] came out at 75%.

Take `O=c1c(O[C@@H]2O[C@H](CO)[C@H](O)[C@H](O)[C@H]2O[C@@H]2O[C@H](CO)[C@@H](O)[C@H](O)[C@H]2O)c(-c2ccc(O)c(O)c2)oc2cc(O)cc(O)c12`: the viability at 0.1 µM in experiment [1] came out at 48.2%. Further, the viability at 1 µM in experiment [2] is 66%. Further, the viability at 10 µM in experiment [3] was 54%.

As to `COC(=O)C1=CO[C@@H](O[C@@H]2O[C@H](CO)[C@@H](O)[C@H](O)[C@H]2O)[C@@H]2C(CO)=C[C@@H](OC(=O)/C=C\c3ccc(O)cc3)[C@H]12`, in experiment [1], the viability at 0.1 µM came out at 6.9%. The viability at 1 µM in experiment [2] was found to be 25.7%. In addition, in experiment [3], the viability at 10 µM stood at 6.3%.

For the compound `COc1cc(/C=C/C(=O)OC[C@H]2O[C@@H](O[C@H]3[C@H](Oc4c(-c5ccc(O)cc5)oc5cc(O)cc(O)c5c4=O)O[C@H](CO)[C@H](O)[C@@H]3O)[C@H](O)[C@@H](O)[C@@H]2O)ccc1O`, the viability at 0.1 µM in experiment [1] came to 25.2%. Moreover, the viability at 1 µM in experiment [2] was found to be 66.9%. Besides, in experiment [3], the viability at 10 µM was 25.2%.

Consider `COc1cc(/C=C/C(=O)OC[C@H]2O[C@@H](O[C@H]3[C@H](Oc4c(-c5ccc(O)c(O)c5)oc5cc(O)cc(O)c5c4=O)O[C@H](CO)[C@@H](O)[C@@H]3O)[C@H](O)[C@@H](O)[C@@H]2O)ccc1O`, for which, in experiment [1], the viability at 0.1 µM amounted to 62.9%. Moreover, the viability at 1 µM in experiment [2] was 71.5%. For the same compound, the viability at 10 µM in experiment [3] is 73.7%.

For the origin of these results see ChEMBL document CHEMBL1150223, “Neuroprotective constituents from Hedyotis diffusa” (2001).
